# A selection: hits, their analogues and other compounds. The true share with any hit is near 2%.
# FLuc inh counter: inhibits firefly luciferase, flagging false hits in luciferase inhibition screens. ATPLite firefly luciferase biochemical luminescence, 10 min. inhibition, % at 10 µM. actives 1.5% (n = 200,000);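 active = inhibition above about 50% when tested at 10 µM, limit read from the data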
# Target sequence (P08659 whole entry, looked up): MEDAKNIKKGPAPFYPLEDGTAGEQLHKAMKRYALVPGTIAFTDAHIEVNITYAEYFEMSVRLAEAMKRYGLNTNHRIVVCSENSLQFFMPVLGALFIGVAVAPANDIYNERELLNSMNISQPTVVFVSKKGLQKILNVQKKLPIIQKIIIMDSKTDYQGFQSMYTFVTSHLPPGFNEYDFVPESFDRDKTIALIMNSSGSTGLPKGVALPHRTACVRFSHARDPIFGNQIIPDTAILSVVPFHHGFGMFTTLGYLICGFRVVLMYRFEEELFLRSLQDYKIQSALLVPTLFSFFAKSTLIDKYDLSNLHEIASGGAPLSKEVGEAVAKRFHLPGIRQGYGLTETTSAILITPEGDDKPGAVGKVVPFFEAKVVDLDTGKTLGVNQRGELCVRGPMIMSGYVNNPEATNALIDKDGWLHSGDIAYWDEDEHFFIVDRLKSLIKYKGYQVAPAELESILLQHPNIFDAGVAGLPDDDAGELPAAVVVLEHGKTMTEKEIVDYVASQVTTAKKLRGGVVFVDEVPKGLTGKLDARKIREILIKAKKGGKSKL
# FLuc act counter: firefly luciferase counter-screen for stimulation assays; P08659; ATPlite luciferase biochemical, luminescence, 10 min; 0 = ATP-free wells, 1 = DMSO control; activation factor at 10 µM; 200,000 tested, under 10 active;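 active = luciferase activation factor, scaled between plate controls, of at least 2 with compound at 10 µM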
#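 Assay system: Luciferase/luciferin detection reagent, cell-free biochemical luciferase assay / Read-out: luciferase activation / Benchmarks: No-ATP low control, compound-free enzyme-plus-ATP high control / Medium: PBS buffer for ATP / Detection: luminescence measurement of luciferase light output / Schedule: 10 min at ambient temperature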
# PPC-1+TRAIL kill: compounds killing PPC-1 cancer cells with TRAIL present (potentiator screen, no TRAIL-free arm); PPC-1 cells + TRAIL, ATPLite viability luminescence; cell killing (% activity), % at 4 µM or 5 µM; actives 0.41% (n = 220,000); AID 1443;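 active = cell killing above 50% in the first pass at 4 µM, then a duplicate retest at 5 µM averaging 50% or more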;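 note: plate controls were cells with TRAIL plus DMSO for no effect and medium-only wells lacking cells for full effect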
# HSP90 inh: inhibitors of HSP90 luciferase refolding in rabbit reticulocyte lysate; luciferase refolding luminescence, 3 h; inhibition, % at 5.6 µM; actives 0.91% (n = 290,000); AID 1789;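 active = inhibition above the screen-wide mean plus 3 SD, computed separately per campaign, cut at about 16% in these data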;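 note: 0% = DMSO wells and 100% = 60 µM geldanamycin wells; inhibitors lower the luminescence because luciferase stays unfolded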
# TRAIL sens C8: sensitizes caspase-8 expressing cells to TRAIL | NB7+C8 cells + TRAIL, ATPlite viability luminescence | inhibition (viability loss, TRAIL sensitization), % at 10 µM | actives 1% (n = 360,000) | AID 624354;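 active = compounds causing at least 50% loss of cell viability in the single-dose screen, relative to plate controls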
# Active calls of the source: *; / = not tested or not shown.
SMILES,FLuc inh counter,FLuc act counter,PPC-1+TRAIL kill,HSP90 inh,TRAIL sens C8
N#CC1=C(N)N2C(=C(C#N)C1c1cccc(Br)c1)Nc1ccccc12 (stereo not drawn),-6.0,1.1,28.1,1.9,53.2*
CC(C)c1ccc(-n2nc3ccc(N)cc3n2)cc1,87.3*,0.1,19.8,1.3,67.6*
Cc1nc(SCc2ccc(OCCC(C)C)cc2)n[nH]1,9.5,0.9,-6.4,-4.7,7.6
Cc1ccc(S(=O)(=O)NCCCCCCNS(=O)(=O)c2ccc(C)cc2)cc1,/,/,/,/,11.3
Oc1c(N=Nc2nn[nH]n2)ccc2ccccc12,/,/,/,/,45.4
Cc1cc(C)c2nc(-c3ccccn3)cc(C(=O)N3CCCC3)c2c1,/,/,/,6.3,6.3
O=C(NCCCN1CCCC1=O)c1cc(-c2ccc3c(c2)OCO3)nc2ccccc12,4.7,1,33.2,0.6,36.5
Cc1ccc(/C=N/Nc2nc(Cl)c(Cl)cc2Cl)s1,12.2,0.9,6.8,-1.2,-1.4
Cc1cnc(C(=O)OCC(=O)c2ccc(Br)s2)cn1,/,/,/,/,-0.4
COc1ccc(C(=O)O/N=C(\N)c2ccc(Br)cc2)cc1,/,/,/,-2.1,69.9*
O=C(Nc1ccccc1)Nc1ccc(C(=O)N2CCOCC2)cc1,55.2*,0.4,42.8,9.3,11.2
Cc1ccc(NC(=O)c2ccc(C)cc2)cc1,/,/,/,/,73.4*
Nc1ccccc1C(=O)NN=Cc1cccc([N+](=O)[O-])c1,/,/,/,/,58.5*
Cc1ccccc1C(=O)O/N=C(\N)c1ccncc1,68.9*,0.3,13.2,-1.1,52.4*
Cc1cc2cc3c(cc2nc1SCC(=O)N1c2ccccc2CC1C)OCO3 (stereo not drawn),-5.8,1.1,7.5,16.8*,5.9
COc1ccc(/C=C2/C(=O)N(c3ccccc3)N=C2C)cc1,/,/,/,/,-17.2
CC(C)C[C@H](NC(=O)c1nc[nH]c1C(=O)N[C@@H](CCCCNC(=O)OC(C)(C)C)C(=O)OC(C)(C)C)C(=O)OC(C)(C)C,/,/,7.7,/,51.3*
O=C(Cn1ncc(Cl)c(Cl)c1=O)NC(=O)NC1CCCCC1,/,/,/,/,93.5*
Cc1ccnc(NC(=O)COc2ccc3c(c2)CCC3)c1,/,/,/,/,69.8*
Cc1cccc(/C(N)=N/OC(=O)c2ccc3c(c2)OCO3)c1,97.0*,0,24.5,4.4,33.5
Cc1cccc(NC(=O)c2ncn3c2C(=O)N[C@@H](C)C3)c1,/,/,/,/,-7.0
N/C(=N\OC(=O)CCCc1ccccc1)c1ccccn1,60.2*,0.4,24.9,-0.9,-10.6
COc1ccc(NC(=O)c2c(N)no[n+]2[O-])cc1,-2.3,1,25.0,-5.3,4.3
Cc1cc(C(=O)N/N=C2\CC(=O)c3ccccc32)c(C)n1-c1ccccc1,60.1*,0.4,18.0,9.1,53.6*
O=c1oc2ccccc2nc1/C=C(\O)c1ccccc1,/,/,-13.5,6.6,-8.6
SMILES,FLuc inh counter,FLuc act counter,PPC-1+TRAIL kill,HSP90 inh,TRAIL sens C8
Fc1ccc(C2CCCN2Cc2nc(Cc3ccccc3)no2)cc1 (stereo not drawn),3.0,1,10.0,0.4,-0.6
Cc1cc(C)n(-c2nc(Nc3ccccc3C)nc(-n3nc(C)cc3C)n2)n1,-10.7,1.1,-16.5,3.7,/
COC(=O)c1cccc(N(CC(=O)NC2CCCC2)C(=O)CNC(=O)c2cccs2)c1,/,/,/,0.9,-7.9
C=CCNc1ncnc2c1cnn2-c1ccc(OC)cc1,59.0*,0.4,41.2,5.7,25.3
Cc1ccc(-n2c(C3CC3c3ccc(Cl)cc3)n[nH]c2=S)cc1 (stereo not drawn),-8.3,1.1,-13.6,3.2,58.7*
COc1cc(C(=O)N2CCCCC2c2cc(C(=O)NC(C)C)no2)cc(OC)c1C (stereo not drawn),/,/,/,/,-0.4
COc1ccc(C2(C(=O)c3ccccc3)C(=O)c3ccccc3C2=O)cc1,/,/,25.6,-3.6,55.5*
Cc1ccc(C(=O)OCC(=O)c2ccccc2)cc1,/,/,/,5.8,15.9
c1coc(CNc2nc(-c3ccncc3)cs2)c1,10.6,0.9,24.6,0.1,-17.4
Cc1ccc(NC(=O)CSc2nnc3c(n2)[nH]c2ccccc23)cc1,/,/,/,-3.7,-4.3

# From PubChem
